{
  "source": "ChEMBL document CHEMBL4433211",
  "about": "“Discovery of the First-in-Class GSK-3β/HDAC Dual Inhibitor as Disease-Modifying Agent To Combat Alzheimer's Disease” (ACS Med Chem Lett, 2019)",
  "key": {"SH-SY5Y [1]": {"test_system": "SH-SY5Y", "assay": "Induction of neurogenesis in human SH-SY5Y cells assessed as upregulation of GAP43 mRNA at 10 uM incubated for 24 hrs by RT-PCR analysis", "assay_type": "functional, cell-based", "outline": "(§1)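 SH-SY5Y cells treated 24 h (10 μM, or 1 μM for one parent compound; retinoic acid positive control); GAP43, N-myc and MAP-2 mRNA measured by RT-PCR, expressed as fold of control.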"}, "SH-SY5Y [2]": {"test_system": "SH-SY5Y", "assay": "Induction of neurogenesis in human SH-SY5Y cells assessed as upregulation of N-myc mRNA at 10 uM incubated for 24 hrs by RT-PCR analysis", "assay_type": "functional, cell-based", "outline": "as §1"}, "SH-SY5Y [3]": {"test_system": "SH-SY5Y", "assay": "Induction of neurogenesis in human SH-SY5Y cells assessed as upregulation of MAP-2 mRNA at 10 uM incubated for 24 hrs by RT-PCR analysis", "assay_type": "functional, cell-based", "outline": "as §1"}, "SH-SY5Y [4]": {"test_system": "SH-SY5Y", "assay": "Induction of neurogenesis in human SH-SY5Y cells assessed as stimulation of neurite outgrowth at 10 uM incubated for 72 hrs by phase contrast microscopic analysis", "assay_type": "functional, cell-based", "outline": "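SH-SY5Y cells treated 72 h at 10 μM, retinoic acid (10 μM) as positive control; neurite-bearing cells scored from images taken at 20× magnification.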"}, "[5]": {"biological_target": "T1, Glycogen synthase kinase-3 beta (Homo sapiens, UniProt P49841)", "assay": "Inhibition of human recombinant GSK3beta using GSM as substrate incubated for 30 mins by luminescence based assay"}, "Histone deacetylase 1 [6]": {"biological_target": "T2, Histone deacetylase 1 (Homo sapiens, UniProt Q13547)", "T2 sequence (Q13547 whole entry)": "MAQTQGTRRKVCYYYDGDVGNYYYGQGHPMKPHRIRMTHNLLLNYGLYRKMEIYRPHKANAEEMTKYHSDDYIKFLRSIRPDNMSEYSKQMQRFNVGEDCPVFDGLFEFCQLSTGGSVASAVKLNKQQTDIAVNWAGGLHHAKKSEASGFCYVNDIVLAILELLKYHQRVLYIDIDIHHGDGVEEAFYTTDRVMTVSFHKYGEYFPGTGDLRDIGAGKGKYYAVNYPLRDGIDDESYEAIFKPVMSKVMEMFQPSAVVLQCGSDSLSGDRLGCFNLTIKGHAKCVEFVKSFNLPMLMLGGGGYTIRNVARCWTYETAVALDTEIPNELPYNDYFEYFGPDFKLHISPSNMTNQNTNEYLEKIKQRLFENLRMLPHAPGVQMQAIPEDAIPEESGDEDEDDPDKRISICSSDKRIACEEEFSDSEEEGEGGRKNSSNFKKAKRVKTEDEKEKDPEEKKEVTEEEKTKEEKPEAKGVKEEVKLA", "assay": "Inhibition of human recombinant his tagged HDAC1 expressed in baculovirus infected […] insect cells up to 30 uM using tertbutyloxycarbonyl (Boc)-(Ac)-Lys-7-amino-4-methylcoumarin as substrate incubated for 1 hr by fluorescence based assay"}, "[7]": {"biological_target": "T3, Protein deacetylase HDAC6 (Homo sapiens) (UniProt Q9UBN7)", "T3 sequence (whole entry)": "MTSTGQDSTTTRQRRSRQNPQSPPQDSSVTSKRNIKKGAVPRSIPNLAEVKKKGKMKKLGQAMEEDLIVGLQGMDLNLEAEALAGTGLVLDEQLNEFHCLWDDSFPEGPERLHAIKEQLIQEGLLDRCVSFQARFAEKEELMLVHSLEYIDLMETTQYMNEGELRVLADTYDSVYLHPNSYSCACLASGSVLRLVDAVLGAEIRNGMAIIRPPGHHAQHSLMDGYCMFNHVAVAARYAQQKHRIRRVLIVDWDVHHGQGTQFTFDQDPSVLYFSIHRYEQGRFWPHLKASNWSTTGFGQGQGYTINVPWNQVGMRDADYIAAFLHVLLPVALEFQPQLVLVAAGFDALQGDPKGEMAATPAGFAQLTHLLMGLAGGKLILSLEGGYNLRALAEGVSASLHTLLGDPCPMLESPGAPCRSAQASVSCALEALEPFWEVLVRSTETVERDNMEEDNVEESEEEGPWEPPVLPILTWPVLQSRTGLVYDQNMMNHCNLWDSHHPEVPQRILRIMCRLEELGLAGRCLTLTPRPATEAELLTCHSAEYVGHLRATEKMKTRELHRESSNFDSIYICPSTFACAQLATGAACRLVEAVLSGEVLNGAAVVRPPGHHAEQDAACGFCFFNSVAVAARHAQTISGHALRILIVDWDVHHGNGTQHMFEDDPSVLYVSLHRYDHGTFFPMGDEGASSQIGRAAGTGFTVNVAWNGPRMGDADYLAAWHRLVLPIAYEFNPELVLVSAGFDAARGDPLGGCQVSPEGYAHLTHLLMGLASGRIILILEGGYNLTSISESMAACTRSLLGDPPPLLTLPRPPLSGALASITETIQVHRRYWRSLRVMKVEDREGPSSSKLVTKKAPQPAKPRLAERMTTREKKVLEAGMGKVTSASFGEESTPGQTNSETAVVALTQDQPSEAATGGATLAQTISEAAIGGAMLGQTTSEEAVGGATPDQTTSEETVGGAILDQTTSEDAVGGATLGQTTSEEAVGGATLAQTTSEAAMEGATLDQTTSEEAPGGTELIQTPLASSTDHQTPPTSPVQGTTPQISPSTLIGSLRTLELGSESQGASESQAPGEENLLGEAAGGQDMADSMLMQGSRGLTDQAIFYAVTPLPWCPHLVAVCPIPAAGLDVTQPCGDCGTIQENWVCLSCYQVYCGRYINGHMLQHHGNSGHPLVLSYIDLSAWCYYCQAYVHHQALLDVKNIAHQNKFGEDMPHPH", "assay": "Inhibition of human recombinant his tagged HDAC6 expressed in baculovirus infected […] insect cells up to 30 uM using batcp as substrate incubated for 1 hr by fluorescence based assay"}, "[8]": {"biological_target": "T1, Glycogen synthase kinase-3 beta", "assay": "Inhibition of GSK3beta in human SH-SY5Y cells assessed as reduction in copper-induced tau hyperphosphorylation at 10 uM preincubated for 1 hr followed by copper addition and measured after 26 hrs by ELISA", "assay_type": "cell-based", "conditions": "in the assay text read “16 hrs” for “26 hrs”", "outline": "(§2)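 Differentiated SH-SY5Y cells pretreated 1 h with test agent (LiCl 10 mM reference; compounds 10 μM), then copper 400 μM for 16 h; cells scraped, phospho-tau quantified by immunoenzymatic assay at 450 nm; mean ± SEM.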"}, "Microglia [9]": {"test_system": "Microglia", "assay": "Immunomodulatory activity in LPS treated Wistar rat primary microglial cells assessed as decrease in NOS2 expression level at 5 to 50 uM incubated for 24 hrs by western blot analysis", "assay_type": "functional, cell-based", "outline": "(§3)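 Primary microglial cells treated 24 h with LPS in presence or absence of test compound; NOS2, MRC1 and TREM2 protein assessed by Western blot, normalized to GAPDH.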"}, "Microglia [10]": {"test_system": "Microglia", "assay": "Immunomodulatory activity in LPS treated Wistar rat primary microglial cells assessed as decrease in MRC1 expression level at 5 to 50 uM incubated for 24 hrs by western blot analysis", "assay_type": "functional, cell-based", "outline": "as §3"}, "Microglia [11]": {"test_system": "Microglia", "assay": "Immunomodulatory activity in LPS treated Wistar rat primary microglial cells assessed as effect on TREM2 expression level at 5 to 50 uM incubated for 24 hrs by western blot analysis", "assay_type": "functional, cell-based", "outline": "as §3"}, "[12]": {"biological_target": "Histone deacetylase (Homo sapiens) (UniProt Q13547+O15379+Q9UBN7+Q92769+Q9UQL6+Q8WUI4+Q9BY41+Q96DB2+P56524+Q9UKV0+Q969S8)", "assay": "Synergistic inhibition of HDAC in human SH-SY5Y cells assessed as increase in acetylation of alpha-tubulin incubated for 30 hrs in presence of verinostat by Western blot analysis", "assay_type": "cell-based"}, "SH-SY5Y [13]": {"test_system": "SH-SY5Y", "assay": "Synergistic neuroprotective activity against H2O2-induced cell death in human SH-SY5Y cells at 0.1 uM incubated for 24 hrs in presence of verinostat by MTS assay", "assay_type": "functional, cell-based", "outline": "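SH-SY5Y cells challenged 24 h with H2O2 (25 and 50 μM) in presence of compounds (0.1–10 μM), alone or as a two-compound combination; viability by MTS assay as % of control.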"}, "[14]": {"test_system": "Cerebellar granule neurone", "assay": "Neuroprotective activity against 6-OHDA-induced cell death in Wistar rat primary cerebellar granule neurons at 20 uM preincubated for 6 hrs followed by 6-OHDA addition and measured after 24 hrs in presence of in presence of 5 uM verinostat by MTT assay", "assay_type": "functional, cell-based", "outline": "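Primary differentiated cerebellar granule neurons challenged with 6-OHDA with or without test compound; viability assessed; mean ± SE of at least 3 experiments in quadruplicate, one-way ANOVA with Bonferroni post hoc test.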"}, "[15]": {"biological_target": "T1, Glycogen synthase kinase-3 beta", "assay": "Inhibition of GSK3beta in human SH-SY5Y cells assessed as reduction in copper-induced tau hyperphosphorylation at 10 mM preincubated for 1 hr followed by copper addition and measured after 26 hrs by ELISA", "assay_type": "cell-based", "conditions": "in the assay text read “16 hrs” for “26 hrs”", "outline": "as §2"}, "Histone deacetylase 1 [16]": {"biological_target": "T2, Histone deacetylase 1", "assay": "Inhibition of human recombinant his tagged HDAC1 expressed in baculovirus infected […] insect cells using tertbutyloxycarbonyl (Boc)-(Ac)-Lys-7-amino-4-methylcoumarin as substrate incubated for 1 hr by fluorescence based assay"}, "[17]": {"biological_target": "T4, Protein deacetylase HDAC6 (Homo sapiens, UniProt Q9UBN7)", "T4 sequence (Q9UBN7 whole entry)": "T3 sequence (whole entry)", "assay": "Inhibition of human recombinant his tagged HDAC6 expressed in baculovirus infected […] insect cells using batcp as substrate incubated for 1 hr by fluorescence based assay"}},
  "note": "Calls of active or inactive are those of the source. No cut-off for these calls is given here.",
  "data": [
    {"smiles": "CC1=C(/C=C/C(C)=C/C=C/C(C)=C/C(=O)O)C(C)(C)CCC1", "values": [
      {"measurement": "Activity", "setting": "SH-SY5Y [1]", "value": "Active"},
      {"measurement": "Activity", "setting": "SH-SY5Y [2]", "value": "Active"},
      {"measurement": "Activity", "setting": "SH-SY5Y [3]", "value": "Active"},
      {"measurement": "Activity", "setting": "SH-SY5Y [4]", "value": "Active"}
    ]},
    {"smiles": "O=C1NC(=O)c2ccccc21", "note": "[PHTHALIMIDE]", "values": [
      {"measurement": "IC50", "setting": "[5]", "value": 20.2, "unit": "µM"},
      {"measurement": "inhibition", "setting": "Histone deacetylase 1 [6]", "value": "inactive"},
      {"measurement": "inhibition", "setting": "[7]", "value": "inactive"},
      {"measurement": "inhibition", "setting": "[8]", "value": "Active"},
      {"measurement": "Activity", "setting": "SH-SY5Y [1]", "value": "Active"},
      {"measurement": "Activity", "setting": "SH-SY5Y [2]", "value": "inactive"},
      {"measurement": "Activity", "setting": "SH-SY5Y [3]", "value": "Active"},
      {"measurement": "Activity", "setting": "SH-SY5Y [4]", "value": "Active"},
      {"measurement": "Activity", "setting": "Microglia [9]", "value": "Active"},
      {"measurement": "Activity", "setting": "Microglia [10]", "value": "Active"},
      {"measurement": "Activity", "setting": "Microglia [11]", "value": "inactive"},
      {"measurement": "inhibition", "setting": "[12]", "value": "inactive"},
      {"measurement": "Activity", "setting": "SH-SY5Y [13]", "value": "inactive"},
      {"measurement": "Activity", "setting": "[14]", "value": "Active"}
    ]},
    {"smiles": "[Cl-].[Li+]", "values": [
      {"measurement": "inhibition", "setting": "[15]", "value": "Active"}
    ]},
    {"smiles": "O=C(CCNC(=S)Nc1ccc2c(c1)C(=O)NC2=O)NO", "values": [
      {"measurement": "IC50", "setting": "[5]", "value": 20, "unit": "µM"},
      {"measurement": "IC50", "setting": "Histone deacetylase 1 [16]", "value": 3.75, "unit": "µM"},
      {"measurement": "IC50", "setting": "[17]", "value": 18.1, "unit": "µM"}
    ]}
  ]
}
